Measured values collected from several papers.
Lines come from different studies, so protocols differ.
Target: G protein-coupled receptor kinase 3 (GRK3, Homo sapiens, UniProt P35626)
Residues used in one study (P35626 1-688): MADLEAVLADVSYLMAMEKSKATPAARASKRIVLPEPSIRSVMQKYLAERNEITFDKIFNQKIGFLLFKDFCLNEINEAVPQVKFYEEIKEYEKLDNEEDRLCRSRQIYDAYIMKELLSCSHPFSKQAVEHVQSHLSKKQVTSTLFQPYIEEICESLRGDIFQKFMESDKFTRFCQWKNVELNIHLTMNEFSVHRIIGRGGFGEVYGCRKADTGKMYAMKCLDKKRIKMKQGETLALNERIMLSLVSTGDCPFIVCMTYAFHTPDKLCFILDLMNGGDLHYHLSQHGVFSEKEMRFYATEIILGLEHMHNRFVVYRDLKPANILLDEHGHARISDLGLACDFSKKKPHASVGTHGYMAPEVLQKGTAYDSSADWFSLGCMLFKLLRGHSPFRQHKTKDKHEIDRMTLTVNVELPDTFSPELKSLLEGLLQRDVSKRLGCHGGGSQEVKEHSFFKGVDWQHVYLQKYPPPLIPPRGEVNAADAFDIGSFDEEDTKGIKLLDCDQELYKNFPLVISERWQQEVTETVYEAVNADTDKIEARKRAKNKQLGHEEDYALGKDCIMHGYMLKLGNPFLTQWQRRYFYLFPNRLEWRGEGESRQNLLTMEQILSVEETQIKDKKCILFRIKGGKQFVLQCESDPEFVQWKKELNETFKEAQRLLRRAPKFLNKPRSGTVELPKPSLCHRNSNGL

O=C(Nc1cnc(Oc2ccc(F)cc2)nc1)N1CCc2ncccc2[C@@H]1c1ccc(F)cc1
remaining binding (cell-free assay, competition with immobilised ligand; 1 µM): 96%

CN(CCCC(F)(F)F)c1nccc(-c2cnn3ncccc23)n1
remaining binding (binding; 1 µM): 100%

Nc1ncc2c(n1)-c1c([nH]c3ccc(C#CC4CC4)cc13)CCCC2
remaining binding (binding, competition with immobilised ligand; 1 µM): 97%

O=C(NCC1CCOCC1)c1n[nH]cc1NC(=O)c1c(F)cccc1F
remaining binding (binding, competition with immobilised ligand; 1 µM): 44%

N[C@H]1CCN(c2nccc(-c3cnn4ncccc34)n2)C1
remaining binding (binding; 1 µM): 66%

O=C(Nc1ccc(Oc2ccc(F)cc2)cc1)N1CCc2ncccc2[C@H]1c1ccc(F)cc1
remaining binding (cell-free assay, competition with immobilised ligand; 1 µM): 95%

COc1cnc(Nc2cccc(S(N)(=O)=O)c2)nc1N1CCN(c2ccccc2)C(=O)C1
remaining binding (binding, competition with immobilised ligand; 1 µM): 70%

COc1ccc2c(c1)O[C@H](c1ccc(OC)c(OC)c1)C[C@@H]2NC(=O)C1(c2ccc3c(c2)OC(F)(F)O3)CC1
remaining binding (cell-free assay, competition with immobilised ligand; 1 µM): 100%

F[C@@H]1CCN(c2nccc(-c3cnn4ncccc34)n2)C1
remaining binding (binding; 1 µM): 13%

COc1cnc(Nc2cccc(S(N)(=O)=O)c2)nc1N1CCN(c2ccccc2)CC1
remaining binding (binding, competition with immobilised ligand; 1 µM): 72%

Cc1cnc(Nc2ccc(C(=O)N3CCC(N4CCCC4)CC3)cc2)nc1-c1cc2ccccc2s1
remaining binding (binding, competition with immobilised ligand; 1 µM): 73%

CN(c1nccc(-c2cnn3ncccc23)n1)C1CC1
remaining binding (binding; 1 µM): 100%

O=C(c1ccc(Nc2nccc(-c3cc4ccccc4s3)n2)cc1)N1CCC(N2CCCC2)CC1
remaining binding (binding, competition with immobilised ligand; 1 µM): 64%

CN(C)c1nccc(-c2cnn3ncccc23)n1
remaining binding (binding; 1 µM): 89%

O=C(O)[C@@H]1[C@@H](Cn2nnc3ccccc3c2=O)CC[C@H]1C(=O)c1ccc(OCCC2CCOCC2)cc1
remaining binding (cell-free assay, competition with immobilised ligand; 1 µM): 100%

c1cncc(-c2cccc(Nc3nccc(NC4CCCCC4)n3)c2)c1
remaining binding (binding, competition with immobilised ligand; 10 µM): 99%

C[C@H](c1ccnc(Nc2nc3ccc(-c4cc(N(C)C)ncn4)cc3[nH]2)c1)N1CCN(C(=O)CC(F)(F)F)CC1
remaining binding (cell-free assay, competition with immobilised ligand; 0.1 µM): 100%

C[C@H]1CCN(c2nccc(-c3cnn4ncccc34)n2)C1
remaining binding (binding; 1 µM): 33%

FC(F)(F)c1ccc2c(c1)nc(-c1cccnc1)n2C1CC1
remaining binding (cell-free assay, competition with immobilised ligand; 1 µM): 76%

O=C(NCCCN1CCOCC1)c1ccc(Nc2ncc(Cl)c(-c3ccc(Cl)s3)n2)cc1
remaining binding (binding, competition with immobilised ligand; 1 µM): 51%
